The values that follow come from ChEMBL document CHEMBL1132488, “On the bioactive conformation of NAN-190 (1) and MP3022 (2), 5-HT(1A) receptor antagonists” (J Med Chem, 1999).

Test [1] has as its system Rattus norvegicus. In words: Induction of LLR(lower lip retraction) by the compound in rats at a dose of 16 mg/kg. The class given is functional. The method in brief: (§1)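 Male Wistar rats, groups of 6, given compound alone ip as 1% Tween 80 suspension. Lower incisor visibility scored 0/0.5/1 at 15, 30 and 45 min after dosing, summed (max 3 per rat). Mean ± SEM versus vehicle, Newman–Keuls test; ED50 with range.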

Test [2] is filed under the species Rattus norvegicus. Description: Effect on 8-OH-DAPT- induced behavioral syndrome(FBP: flat body posture) by the compound in reserpine pretreated rats at a dose of 4. The class given is functional. Summed up: (§2)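 Reserpinized male Wistar rats (reserpine 1 mg/kg sc, 18 h before), groups of 6. Compound given ip in 1% Tween 80 60 min before 8-OH-DPAT 5 mg/kg sc. FBP/FT rated 0–3 at 3, 6, 9, 12 and 15 min after agonist, summed (max 15). Mean ± SEM; Newman–Keuls test; ED50 with range.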

Test [3] is filed under the species Rattus norvegicus. In words: Effect on 8-OH-DAPT- induced behavioral syndrome(FT: forepaw treading) by the compound in reserpine pretreated rats at a dose of 16. In kind it is functional. The method in brief: as §2
Test [4] is filed under the species Rattus norvegicus. In words: Dose inhibiting 8-OH-DPAT-induced behavioral syndrome(FBP: flat body posture) by the compound in reserpine pretreated rats.
Test [5] has as its system Rattus norvegicus. Description: Induction of LLR(lower lip retraction) by the compound in rats at a dose of 8 mg/kg. The class given is functional. Summed up: as §1
Test [6] is filed under the species Rattus norvegicus. Description: Induction of behavioral syndrome(FT: forepaw treading) by the compound in reserpine pretreated rats at a dose of 4. The class given is functional. The method in brief: (§3)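 Male Wistar rats (260–300 g) were given reserpine 1 mg/kg sc in saline 18 h before testing. Test compound was then given alone ip as a 1% Tween 80 suspension (2 mL/kg). FBP and FT were each scored 0–3 and summed (maximum 15). n=6 per group; mean ± SEM; Newman–Keuls test.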

The species named for test [7] is Rattus norvegicus. In words: Induction of behavioral syndrome(FBP: flat body posture) by the compound in reserpine pretreated rats at a dose of 16. The class given is functional. The method in brief:
(§4)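 Male Wistar rats (260–300 g), groups of 6, given reserpine 1 mg/kg sc 18 h before test. Compounds given ip as 1% Tween 80 suspension. FBP and FT rated 0–3 in 45-s sessions every 3 min, starting 3 min after dosing. Score summed over 5 periods (max 15 per symptom). Mean ± SEM; Newman–Keuls test.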

The species entered for test [8] is Rattus norvegicus. In words: Effect on 8-OH-DAPT- induced behavioral syndrome(FBP: flat body posture) by the compound in reserpine pretreated rats at a dose of 16. In kind it is functional. Summed up:
as §2

For test [9], the target named is T1, 5-hydroxytryptamine receptor 1A (Rattus norvegicus, UniProt P19327).
T1 sequence (P19327 whole entry): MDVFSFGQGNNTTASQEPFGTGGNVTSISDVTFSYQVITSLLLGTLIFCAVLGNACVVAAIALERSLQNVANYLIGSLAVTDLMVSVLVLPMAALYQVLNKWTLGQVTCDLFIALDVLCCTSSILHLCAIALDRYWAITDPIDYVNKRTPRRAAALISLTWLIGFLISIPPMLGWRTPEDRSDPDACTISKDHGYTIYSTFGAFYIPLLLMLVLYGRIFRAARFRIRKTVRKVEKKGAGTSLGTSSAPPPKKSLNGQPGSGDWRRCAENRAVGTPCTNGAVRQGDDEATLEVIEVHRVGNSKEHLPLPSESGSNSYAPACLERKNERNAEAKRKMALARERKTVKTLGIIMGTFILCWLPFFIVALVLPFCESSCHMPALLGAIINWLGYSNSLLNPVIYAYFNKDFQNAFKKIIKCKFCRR
Description: Ability to displace [3H]8-OH-DPAT from 5-hydroxytryptamine 1A receptor. The method in brief: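 Rat hippocampal membranes, [3H]8-OH-DPAT radioligand. Ki from at least three competition experiments, each with 10–14 drug concentrations run in triplicate. Ki calculated with the Cheng–Prusoff equation.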

Test [10] is filed under the species Rattus norvegicus. In words: Effect on 8-OH-DAPT- induced behavioral syndrome(FT: forepaw treading) by the compound in reserpine pretreated rats at a dose of 4. In kind it is functional. Summed up:
as §2

Test [11] is filed under the species Rattus norvegicus. Description: Induction of behavioral syndrome(FBP: flat body posture) by the compound in reserpine pretreated rats at a dose of 8. The class given is functional. The method in brief:
as §3

For test [12], the species on record is Rattus norvegicus. Description: Induction of behavioral syndrome(FT: forepaw treading) by the compound in reserpine pretreated rats at a dose of 8. In kind it is functional. The method in brief:
as §3

For test [13], the system named is Rattus norvegicus. Description: Induction of LLR(lower lip retraction) by the compound in rats at a dose of 32 mg/kg. In kind it is functional. The method in brief:
as §1

The test system of test [14] is Rattus norvegicus. Description: Effect on 8-OH-DPAT-Induced LLR(lower lip retraction) in rats at a dose of 8 mg/kg. In kind it is functional. Summed up: (§5)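 Male Wistar rats, groups of 6. Compound given ip in 1% Tween 80 45 min before 8-OH-DPAT 1 mg/kg sc. Lower incisor visibility scored 0/0.5/1 at 15, 30 and 45 min after agonist, summed (max 3). Mean ± SEM; Newman–Keuls test; ED50 with range.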

The species named for test [15] is Rattus norvegicus. In words: Induction of behavioral syndrome(FBP: flat body posture) by the compound in reserpine pretreated rats at a dose of 4. The class given is functional. The method in brief: as §3
The species entered for test [16] is Rattus norvegicus. In words: Dose Inducing behavioral syndrome(FT: forepaw treading) by the compound in reserpine pretreated rats. The class given is functional. Summed up:
as §4

The species named for test [17] is Rattus norvegicus. Description: Effect on 8-OH-DAPT- induced behavioral syndrome(FT: forepaw treading) by the compound in reserpine pretreated rats at a dose of 8. The class given is functional. The method in brief:
as §2

For test [18], the system named is Rattus norvegicus. Description: Effect on 8-OH-DPAT-Induced LLR(lower lip retraction) in rats at a dose of 32 mg/kg. The class given is functional. Summed up:
as §5

The species named for test [19] is Rattus norvegicus. Description: Effect on 8-OH-DAPT- induced behavioral syndrome(FBP: flat body posture) by the compound in reserpine pretreated rats at a dose of 8. In kind it is functional. The method in brief:
as §2

Test [20] is filed under the species Rattus norvegicus. Description: Effective dose of the required to inhibit symptoms produced by 8-OH-DPAT. In kind it is functional. The method in brief:
as §2

The species entered for test [21] is Rattus norvegicus. In words: Induction of behavioral syndrome(FT: forepaw treading) by the compound in reserpine pretreated rats at a dose of 16. In kind it is functional. Summed up:
as §3

In test [22] the test system is Rattus norvegicus. In words: Effect on 8-OH-DPAT-Induced LLR(lower lip retraction) in rats at a dose of 16 mg/kg. The class given is functional. Summed up:
as §5

For test [23], the species on record is Rattus norvegicus. Description: Induction of behavioral syndrome(FT: forepaw treading) by the compound in reserpine pretreated rats at a dose of 16; FT mean score. In kind it is functional. Summed up:
as §3

Test [24] is filed under the species Rattus norvegicus. Description: Dose Inducing behavioral syndrome(FT: forepaw treading) by the compound in reserpine pretreated rats. The class given is functional. Summed up: as §4
For test [25], the system named is Rattus norvegicus. In words: Induction of LLR(lower lip retraction) by the compound in rats at a dose of 16 mg/kg; LLR score. In kind it is functional. Summed up: as §1
The species entered for test [26] is Rattus norvegicus. In words: Induction of behavioral syndrome(FT: forepaw treading) by the compound in reserpine pretreated rats at a dose of 8; FT mean score. In kind it is functional. Summed up: as §3
For test [27], the species on record is Rattus norvegicus. In words: Induction of behavioral syndrome(FBP: flat body posture) by the compound in reserpine pretreated rats at a dose of 4; FBP mean score. The class given is functional. Summed up: as §3
The species entered for test [28] is Rattus norvegicus. Description: Effect on 8-OH-DAPT- induced behavioral syndrome(FT: forepaw treading) by the compound in reserpine pretreated rats at a dose of 8; FT mean score. In kind it is functional. The method in brief:
as §2

Test [29] is filed under the species Rattus norvegicus. Description: Induction of behavioral syndrome(FBP: flat body posture) by the compound in reserpine pretreated rats at a dose of 8. The class given is functional. Summed up: as §3
The species entered for test [30] is Rattus norvegicus. In words: Induction of behavioral syndrome(FT: forepaw treading) by the compound in reserpine pretreated rats at a dose of 4; FT mean score. The class given is functional. Summed up: as §3
For test [31], the species on record is Rattus norvegicus. Description: Effective dose required to induce LLR(lower lip retraction). The class given is functional. Summed up:
as §1

For test [32], the system named is Rattus norvegicus. In words: Induction of LLR(lower lip retraction) by the compound in rats at a dose of 4 mg/kg; LLR score. In kind it is functional. The method in brief:
as §1

The species entered for test [33] is Rattus norvegicus. In words: Effect on 8-OH-DAPT- induced behavioral syndrome(FBP: flat body posture) by the compound in reserpine pretreated rats at a dose of 16; FBP mean score. The class given is functional. Summed up: as §2
Test [34] is filed under the species Rattus norvegicus. In words: Effect on 8-OH-DAPT- induced behavioral syndrome(FT: forepaw treading) by the compound in reserpine pretreated rats at a dose of 16. The class given is functional. Summed up:
as §2

The species named for test [35] is Rattus norvegicus. In words: Effect on 8-OH-DAPT- induced behavioral syndrome(FBP: flat body posture) by the compound in reserpine pretreated rats at a dose of 8; FBP mean score. In kind it is functional. Summed up: as §2
For test [36], the species on record is Rattus norvegicus. In words: Effect on 8-OH-DAPT- induced behavioral syndrome(FBP: flat body posture) by the compound in reserpine pretreated rats at a dose of 4; FBP mean score. In kind it is functional. Summed up:
as §2

The species entered for test [37] is Rattus norvegicus. Description: Dose Inducing behavioral syndrome(FBP: flat body posture) by the compound in reserpine pretreated rats. The class given is functional. The method in brief:
as §4

The species entered for test [38] is Rattus norvegicus. In words: Induction of behavioral syndrome(FBP: flat body posture) by the compound in reserpine pretreated rats at a dose of 16; FBP mean score. In kind it is functional. Summed up:
as §4

Test [39] concerns Rattus norvegicus. In words: Induction of LLR(lower lip retraction) by the compound in rats at a dose of 8 mg/kg; LLR score. In kind it is functional. Summed up:
as §1

The species named for test [40] is Rattus norvegicus. Description: Effect on 8-OH-DAPT- induced behavioral syndrome(FT: forepaw treading) by the compound in reserpine pretreated rats at a dose of 4; FT mean score. The class given is functional. The method in brief: as §2

Usually ED50 stands for the midpoint of the dose-response relation. The term Ki denotes the dissociation constant of the complex between target and ligand, obtained from inhibition or displacement.

As to `COc1ccccc1N1CCN(C2CCC(N3C(=O)[C@H]4CCCC[C@H]4C3=O)CC2)CC1` (stereo partly specified), the LLR score is recorded as 0.3 in the test with Rattus norvegicus [1]; 0.2 in the test on Rattus norvegicus [5]; 0.3 in the test with Rattus norvegicus [13]; 2.3 in the test with Rattus norvegicus [14]; 1.1 with Rattus norvegicus [18]; 1.6 in the test on Rattus norvegicus [22]. The FBP mean score in the test filed under Rattus norvegicus [2] stood at 11.6; in the test listed under Rattus norvegicus [7], 0.1; in the test listed under Rattus norvegicus [8], 3.2; in the test filed under Rattus norvegicus [11], 0.1; in the test listed under Rattus norvegicus [15], 0.2; in the test filed under Rattus norvegicus [19], 9.8. The FT mean score in the test listed under Rattus norvegicus [3] is 2; in the test filed under Rattus norvegicus [6], 0.2; in the test listed under Rattus norvegicus [10], 9.2; in the test filed under Rattus norvegicus [12] it was 0.2; in the test listed under Rattus norvegicus [17], 5.4; in the test listed under Rattus norvegicus [21] it was 0.1. For the same molecule, the median effective dose (ED50) in the test listed under Rattus norvegicus [4] stood at 11 mg/kg; in the test filed under Rattus norvegicus [16], 7.3 mg/kg; in the test listed under Rattus norvegicus [20] it was 20 mg/kg. The same molecule yielded a Ki in test [9] of 72 nM.
Turning to `COc1ccccc1N1CCN(C2CCCC(n3nnc4ccccc43)C2)CC1` (stereo unspecified), the FT mean score in the test listed under Rattus norvegicus [23] is recorded as 0.1; in the test listed under Rattus norvegicus [26] it was 0.3; in the test listed under Rattus norvegicus [28], 3.5; in the test listed under Rattus norvegicus [30] it was 0.1; in the test listed under Rattus norvegicus [34], 0.8; in the test filed under Rattus norvegicus [40], 9.6. Further, the ED50 in the test filed under Rattus norvegicus [24] stood at 7 mg/kg; in the test filed under Rattus norvegicus [31], 8 mg/kg; in the test listed under Rattus norvegicus [37], 11 mg/kg. The LLR score in the test on Rattus norvegicus [25] is 1.6; in the test with Rattus norvegicus [32], 0.9; in the test on Rattus norvegicus [39], 1.3. Also, the FBP mean score was 0.6 in the test listed under Rattus norvegicus [27]; 0.5 in the test filed under Rattus norvegicus [29]; 6.2 in the test filed under Rattus norvegicus [33]; 7 in the test listed under Rattus norvegicus [35]; 12.5 in the test filed under Rattus norvegicus [36]; 1 in the test filed under Rattus norvegicus [38]. Moreover, in test [9], the inhibition constant (Ki) was 47 nM.
